Measured values from ChEMBL document CHEMBL3232922, “Discovery and SAR of 6-alkyl-2,4-diaminopyrimidines as histamine H₄ receptor antagonists” (J Med Chem, 2014).

Columns and labels:
[1] = Initial plasma concentration in beagle dog at 2 mg/kg, iv; assay type: ADME, organism-based, Canis lupus familiaris; design: dose 2 mg/kg, route intravenous
[2] = Half life in rat microsomes; assay type: ADME, Microsome
[3] = Antagonist activity at monkey histamine H4 receptor; design: species or system Macaca mulatta
[4] = Oral bioavailability in rat at 10 mg/kg; assay type: ADME, organism-based; conditions: in vivo
[5] = Tmax in beagle dog at 10 mg/kg, po; assay type: ADME, organism-based, Canis lupus familiaris; design: dose 10 mg/kg, route oral; conditions: in vivo
[6] = Binding affinity to monkey histamine H4 receptor; design: species or system Macaca mulatta
[7] = Clearance in Sprague-Dawley rat at 2 mg/kg, iv; assay type: ADME, organism-based; design: dose 2 mg/kg, route intravenous; conditions: Sprague-Dawley, in vivo
[8] = Half life in dog liver microsomes; assay type: ADME, Canis lupus familiaris
[9] = Permeability from basolateral to apical side in human Caco cells; assay type: ADME, cell-based; conditions: Caco-2, read-out: permeability
[10] = molecular target: Cytochrome P450 2C9 (Homo sapiens, UniProt P11712); assay: Inhibition of CYP2C9 (unknown origin) at 50 to 100 uM; assay type: ADME
[11] = Tmax in Sprague-Dawley rat at 500 mg/kg, po; assay type: ADME, organism-based; design: dose 500 mg/kg, route oral; conditions: in vivo
[12] = molecular target: T1, Histamine H4 receptor (Cavia porcellus, UniProt Q91ZY3); assay: Binding affinity to guinea pig histamine H4 receptor
T1 sequence (Q91ZY3 whole entry): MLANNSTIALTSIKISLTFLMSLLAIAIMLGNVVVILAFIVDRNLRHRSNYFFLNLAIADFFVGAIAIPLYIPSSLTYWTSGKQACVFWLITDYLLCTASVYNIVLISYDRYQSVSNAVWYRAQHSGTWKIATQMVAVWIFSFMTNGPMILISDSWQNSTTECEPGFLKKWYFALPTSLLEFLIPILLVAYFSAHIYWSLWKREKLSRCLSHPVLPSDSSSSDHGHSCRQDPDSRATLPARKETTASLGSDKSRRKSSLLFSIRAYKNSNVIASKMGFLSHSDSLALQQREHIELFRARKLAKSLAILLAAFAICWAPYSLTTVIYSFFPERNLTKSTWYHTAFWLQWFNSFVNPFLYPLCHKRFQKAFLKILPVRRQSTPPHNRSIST

[13] = Cmax in Sprague-Dawley rat at 200 mg/kg, po; assay type: ADME, organism-based; design: dose 200 mg/kg, route oral; conditions: in vivo
[14] = molecular target: T2, Cytochrome P450 1A2 (Homo sapiens, UniProt P05177); assay: Inhibition of CYP1A2 (unknown origin) at 50 to 100 uM; assay type: ADME
T2 sequence (P05177 whole entry): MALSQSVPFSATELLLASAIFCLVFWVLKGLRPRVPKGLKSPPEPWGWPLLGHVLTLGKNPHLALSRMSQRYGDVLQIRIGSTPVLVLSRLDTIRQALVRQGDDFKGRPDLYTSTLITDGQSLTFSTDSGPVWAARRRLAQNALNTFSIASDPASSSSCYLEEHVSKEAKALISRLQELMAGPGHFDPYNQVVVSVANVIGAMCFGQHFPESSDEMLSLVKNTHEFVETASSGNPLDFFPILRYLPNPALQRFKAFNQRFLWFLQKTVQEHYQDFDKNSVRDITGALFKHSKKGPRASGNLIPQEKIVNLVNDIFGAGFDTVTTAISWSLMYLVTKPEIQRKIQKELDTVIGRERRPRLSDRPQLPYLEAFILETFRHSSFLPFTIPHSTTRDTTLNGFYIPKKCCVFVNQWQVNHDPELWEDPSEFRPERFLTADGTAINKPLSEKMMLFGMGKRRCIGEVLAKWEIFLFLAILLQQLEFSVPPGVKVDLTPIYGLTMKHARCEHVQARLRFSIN

[15] = AUC in Sprague-Dawley rat at 2 mg/kg, iv; assay type: ADME, organism-based; design: dose 2 mg/kg, route intravenous; conditions: plasma
[16] = Half life in mouse liver at 5 mg/kg, po administered as single dose by LC-MS/MS analysis; assay type: ADME, organism-based; design: dose 5 mg/kg, route oral
In short: (§1)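 Mice received one oral dose of 5 mg/kg. Brain, liver and kidneys were surgically removed from three mice per time point for up to 96 h after dosing. Tissue drug levels were measured by LC–MS/MS with a lower limit of quantitation of 1 ng/g. Tmax and t1/2 are reported as means.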

[17] = Oral bioavailability in Balb/c mouse at 5 mg/kg; assay type: ADME, organism-based; conditions: in vivo
[18] = AUC in Balb/c mouse at 2 mg/kg, iv; assay type: ADME, organism-based; design: dose 2 mg/kg, route intravenous; conditions: plasma
[19] = Cmax in Sprague-Dawley rat at 500 mg/kg, po; assay type: ADME, organism-based; design: dose 500 mg/kg, route oral; conditions: in vivo
[20] = Half life in human microsomes; assay type: ADME, Microsome
[21] = molecular target: T3, Histamine H4 receptor (Mus musculus, UniProt Q91ZY2); assay: Displacement of [3H]histamine from mouse histamine H4 receptor expressed in SK-N-MC cells after 45 mins by competition binding analysis; assay type: cell-based
T3 sequence (Q91ZY2 whole entry): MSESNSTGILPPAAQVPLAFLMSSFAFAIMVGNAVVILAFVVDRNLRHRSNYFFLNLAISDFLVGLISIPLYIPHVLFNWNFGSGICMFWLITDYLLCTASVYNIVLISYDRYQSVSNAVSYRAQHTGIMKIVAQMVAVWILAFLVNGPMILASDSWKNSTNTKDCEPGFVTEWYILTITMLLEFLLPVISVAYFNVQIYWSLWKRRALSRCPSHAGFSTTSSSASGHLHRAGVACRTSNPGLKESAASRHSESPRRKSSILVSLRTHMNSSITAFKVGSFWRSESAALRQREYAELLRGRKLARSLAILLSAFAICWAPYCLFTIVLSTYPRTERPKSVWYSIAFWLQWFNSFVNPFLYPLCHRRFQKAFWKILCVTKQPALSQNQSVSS
In short: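 Transfected cells expressing the H4 receptor, competition against [3H]histamine. Ki is the geometric mean of at least three independent determinations (each in triplicate), calculated by the Cheng–Prusoff equation.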

[22] = AUC in Sprague-Dawley rat at 200 mg/kg, po; assay type: ADME, organism-based; design: dose 200 mg/kg, route oral; conditions: plasma
[23] = Half life in rat at 2 mg/kg, iv; assay type: ADME, organism-based; design: dose 2 mg/kg, route intravenous; conditions: in vivo
[24] = Fraction unbound in rat plasma; assay type: ADME, cell-free
[25] = Tmax in mouse brain at 5 mg/kg, po administered as single dose by LC-MS/MS analysis; assay type: ADME, organism-based; design: dose 5 mg/kg, route oral; in short: as §1
[26] = Oral bioavailability in Sprague-Dawley rat at 200 mg/kg; assay type: ADME, organism-based; conditions: in vivo
[27] = Half life in mouse kidney at 5 mg/kg, po administered as single dose by LC-MS/MS analysis; assay type: ADME, organism-based; design: dose 5 mg/kg, route oral; in short: as §1
[28] = AUC in rat at 2 mg/kg, iv; assay type: ADME, organism-based; design: dose 2 mg/kg, route intravenous; conditions: plasma
[29] = Volume of distribution at steady state in rat at 2 mg/kg, iv; assay type: ADME, organism-based; design: dose 2 mg/kg, route intravenous; conditions: in vivo, read-out: Vdss
[30] = Fraction unbound in human plasma; assay type: ADME, cell-free
[31] = Half life in beagle dog at 10 mg/kg, po; assay type: ADME, organism-based, Canis lupus familiaris; design: dose 10 mg/kg, route oral; conditions: in vivo
[32] = Cmax in Sprague-Dawley rat at 50 mg/kg, po; assay type: ADME, organism-based; design: dose 50 mg/kg, route oral; conditions: in vivo
[33] = Cmax in Balb/c mouse at 5 mg/kg, po; assay type: ADME, organism-based; design: dose 5 mg/kg, route oral; conditions: in vivo
[34] = molecular target: Histamine H4 receptor (Rattus norvegicus, UniProt Q91ZY1); assay: Antagonist activity at rat histamine H4 receptor expressed in SK-N-MC cells assessed as reduction of histamine-induced inhibition of cAMP-mediated beta-galactosidase reporter gene activity treated 10 mins prior to histamine challenge by microplate reader analysis; assay type: functional, cell-based; conditions: read-out: pA2 (converted)
[35] = Volume of distribution at steady state in Sprague-Dawley rat at 2 mg/kg, iv; assay type: ADME, organism-based; design: dose 2 mg/kg, route intravenous; conditions: Sprague-Dawley, in vivo, read-out: Vdss
[36] = Volume of distribution at steady state in Balb/c mouse at 2 mg/kg, iv; assay type: ADME, organism-based; design: dose 2 mg/kg, route intravenous; conditions: in vivo, read-out: Vdss

Chain of Histamine H4 receptor (Rattus norvegicus, UniProt Q91ZY1) (Q91ZY1 whole entry): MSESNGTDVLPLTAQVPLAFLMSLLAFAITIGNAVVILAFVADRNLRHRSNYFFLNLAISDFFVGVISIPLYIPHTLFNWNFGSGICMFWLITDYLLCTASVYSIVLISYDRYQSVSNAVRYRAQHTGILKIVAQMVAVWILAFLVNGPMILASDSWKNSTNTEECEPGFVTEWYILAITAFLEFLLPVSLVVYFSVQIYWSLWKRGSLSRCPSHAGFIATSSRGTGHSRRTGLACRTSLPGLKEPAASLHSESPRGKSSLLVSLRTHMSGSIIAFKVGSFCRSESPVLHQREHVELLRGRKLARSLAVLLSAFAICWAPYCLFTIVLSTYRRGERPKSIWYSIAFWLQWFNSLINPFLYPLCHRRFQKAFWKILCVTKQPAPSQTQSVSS
Chain of Cytochrome P450 2C9 (P11712 whole entry): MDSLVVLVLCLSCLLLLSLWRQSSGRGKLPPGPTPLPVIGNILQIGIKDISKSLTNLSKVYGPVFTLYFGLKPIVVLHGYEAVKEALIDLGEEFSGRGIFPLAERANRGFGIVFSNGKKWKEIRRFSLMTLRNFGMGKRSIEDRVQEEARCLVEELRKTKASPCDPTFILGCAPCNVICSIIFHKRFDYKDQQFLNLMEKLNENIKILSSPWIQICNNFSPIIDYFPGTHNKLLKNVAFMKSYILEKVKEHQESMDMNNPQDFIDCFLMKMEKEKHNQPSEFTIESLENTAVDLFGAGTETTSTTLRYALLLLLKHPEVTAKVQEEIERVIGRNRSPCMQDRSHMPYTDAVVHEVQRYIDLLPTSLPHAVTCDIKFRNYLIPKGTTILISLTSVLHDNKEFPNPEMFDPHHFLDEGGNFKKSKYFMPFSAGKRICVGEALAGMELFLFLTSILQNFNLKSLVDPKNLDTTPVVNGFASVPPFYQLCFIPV

## CC(C)c1cc(N2CC[C@@H](N)C2)nc(N)n1 [JNJ-39758979]
[1]
  C0: 4.22 µM
[2]
  half-life: 1.02 h
[3]
  pA2: 7.5
[4]
  bioavailability: 36%
[5]
  Tmax: 0.8 h
[6]
  Ki: 25 nM
[7]
  clearance: 91.7 mL/min/kg
[8]
  half-life: > 2 h
[9]
  Papp B→A: 22 ×10⁻⁶ cm/s
[10]
  inhibition (INH): Not Active
[11]
  Tmax: 8 h
[12]
  Ki: 306 nM
[13]
  Cmax: 4.91 µM
[14]
  inhibition (INH): Not Active
[15]
  AUC: 1.4 µM·h
[16]
  half-life: 22.3 h
[17]
  bioavailability: 84%
[18]
  AUC: 3.27 µM·h
[19]
  Cmax: 7.07 µM
[20]
  half-life: > 3 h
[21]
  Ki: 5.3 nM
[22]
  AUC: 71.2 µM·h
[23]
  half-life: 2.1 h
[24]
  fraction unbound: 0.83
[25]
  Tmax: 6 h
[26]
  bioavailability: 51%
[27]
  half-life: 20.5 h
[28]
  AUC: 1.4 µM·h
[29]
  Vd: 19.9 L/kg
[30]
  fraction unbound: 0.81
[31]
  half-life: 11.2 h
[32]
  Cmax: 1.25 µM
[33]
  Cmax: 0.79 µM
[34]
  Kb: 63.1 nM
[35]
  Vd: 19.9 L/kg
[36]
  Vd: 31 L/kg
